From ChEMBL document CHEMBL4689842, “EUbOPEN Chemogenomics Library wave 1” (2021)

Test system: Fibroblast
Assay: Multiplex assay against human fibroblast
Type: toxicity, cell-based
Summary of the method: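 With compound added, live cells were imaged on a CQ1 microscope at 37°C and 5% CO2; staining with Hoechst33342, BioTracker Green Microtubule Cytoskeleton Dye, MitoTracker Red and Annexin V Alexa Fluor 680 had been done at seeding. The CellPathfinder machine-learning gating scheme split cells into Hoechst high-intensity objects or normal cells, normal cells into healthy, pyknosed or fragmented nuclei, and pyknosed cells into mitotic or apoptotic. The tubulin, mitochondrial-mass and membrane-permeability phenotypes are per cents of healthy-nucleus cells.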

[1] = 12 h, 1 µM, compound concentration 1 uM, replicate 1
[2] = 12 h, 1 µM, compound concentration 1 uM, replicate 2
[3] = 12 h, 10 µM, compound concentration 10 uM, replicate 1
[4] = 12 h, 10 µM, compound concentration 10 uM, replicate 2
[5] = 24 h, 1 µM, compound concentration 1 uM, replicate 1
[6] = 24 h, 1 µM, compound concentration 1 uM, replicate 2
[7] = 24 h, 10 µM, compound concentration 10 uM, replicate 1
[8] = 24 h, 10 µM, compound concentration 10 uM, replicate 2
[9] = 48 h, 1 µM, compound concentration 1 uM, replicate 1
[10] = 48 h, 1 µM, compound concentration 1 uM, replicate 2
[11] = 48 h, 10 µM, compound concentration 10 uM, replicate 1
[12] = 48 h, 10 µM, compound concentration 10 uM, replicate 2

COc1ccc(-c2ccc3ncc4c(c3c2)n(-c2ccc(N3CCNCC3)c(C(F)(F)F)c2)c(=O)n4C)cn1.O=C(O)/C=C\C(=O)O [BGT-226]
Population Apoptotic (%) [1]: 67% | Population Fragmented Nuclei (%) [1]: 34% | Population Healthy Nuclei (%) [1]: 14% | Population Hoechst High Intensity Objects (%) [1]: 14% | Population Membrane Permeable-Phenotype (%) [1]: 26% | Population Mitochondria Different-Phenotype (%) [1]: 33% | Population Mitotic Cells (%) [1]: 32% | Population Normal (%) [1]: 85% | Population Pyknosed Nuclei (%) [1]: 50% | Population Tubulin-Different-Phenotype (%) [1]: 93% | Total Cell Count [1]: 122 | Population Apoptotic (%) [2]: 81% | Population Fragmented Nuclei (%) [2]: 24% | Population Healthy Nuclei (%) [2]: 45% | Population Hoechst High Intensity Objects (%) [2]: 17% | Population Membrane Permeable-Phenotype (%) [2]: 70% | Population Mitochondria Different-Phenotype (%) [2]: 94% | Population Mitotic Cells (%) [2]: 18% | Population Normal (%) [2]: 82% | Population Pyknosed Nuclei (%) [2]: 29% | Population Tubulin-Different-Phenotype (%) [2]: 94% | Total Cell Count [2]: 45 | Population Apoptotic (%) [3]: 62% | Population Fragmented Nuclei (%) [3]: 27% | Population Healthy Nuclei (%) [3]: 2% | Population Hoechst High Intensity Objects (%) [3]: 14% | Population Membrane Permeable-Phenotype (%) [3]: 50% | Population Mitochondria Different-Phenotype (%) [3]: 0% | Population Mitotic Cells (%) [3]: 37% | Population Normal (%) [3]: 85% | Population Pyknosed Nuclei (%) [3]: 69% | Population Tubulin-Different-Phenotype (%) [3]: 0% | Total Cell Count [3]: 89 | Population Apoptotic (%) [4]: 100% | Population Fragmented Nuclei (%) [4]: 70% | Population Healthy Nuclei (%) [4]: 9% | Population Hoechst High Intensity Objects (%) [4]: 62% | Population Membrane Permeable-Phenotype (%) [4]: 24% | Population Mitochondria Different-Phenotype (%) [4]: 32% | Population Mitotic Cells (%) [4]: 0% | Population Normal (%) [4]: 37% | Population Pyknosed Nuclei (%) [4]: 19% | Population Tubulin-Different-Phenotype (%) [4]: 24% | Total Cell Count [4]: 675 | Population Apoptotic (%) [5]: 69% | Population Fragmented Nuclei (%) [5]: 45% | Population Healthy Nuclei (%) [5]: 12% | Population Hoechst High Intensity Objects (%) [5]: 18% | Population Membrane Permeable-Phenotype (%) [5]: 58% | Population Mitochondria Different-Phenotype (%) [5]: 16% | Population Mitotic Cells (%) [5]: 30% | Population Normal (%) [5]: 81% | Population Pyknosed Nuclei (%) [5]: 41% | Population Tubulin-Different-Phenotype (%) [5]: 50% | Total Cell Count [5]: 115 | Population Apoptotic (%) [6]: 83% | Population Fragmented Nuclei (%) [6]: 20% | Population Healthy Nuclei (%) [6]: 40% | Population Hoechst High Intensity Objects (%) [6]: 30% | Population Membrane Permeable-Phenotype (%) [6]: 66% | Population Mitochondria Different-Phenotype (%) [6]: 91% | Population Mitotic Cells (%) [6]: 16% | Population Normal (%) [6]: 69% | Population Pyknosed Nuclei (%) [6]: 40% | Population Tubulin-Different-Phenotype (%) [6]: 91% | Total Cell Count [6]: 43 | Population Apoptotic (%) [7]: 58% | Population Fragmented Nuclei (%) [7]: 23% | Population Healthy Nuclei (%) [7]: 32% | Population Hoechst High Intensity Objects (%) [7]: 26% | Population Membrane Permeable-Phenotype (%) [7]: 38% | Population Mitochondria Different-Phenotype (%) [7]: 0% | Population Mitotic Cells (%) [7]: 41% | Population Normal (%) [7]: 73% | Population Pyknosed Nuclei (%) [7]: 44% | Population Tubulin-Different-Phenotype (%) [7]: 52% | Total Cell Count [7]: 89 | Population Apoptotic (%) [8]: 100% | Population Fragmented Nuclei (%) [8]: 79% | Population Healthy Nuclei (%) [8]: 10% | Population Hoechst High Intensity Objects (%) [8]: 64% | Population Membrane Permeable-Phenotype (%) [8]: 69% | Population Mitochondria Different-Phenotype (%) [8]: 60% | Population Mitotic Cells (%) [8]: 0% | Population Normal (%) [8]: 35% | Population Pyknosed Nuclei (%) [8]: 9% | Population Tubulin-Different-Phenotype (%) [8]: 60% | Total Cell Count [8]: 614 | Population Apoptotic (%) [9]: 84% | Population Fragmented Nuclei (%) [9]: 55% | Population Healthy Nuclei (%) [9]: 25% | Population Hoechst High Intensity Objects (%) [9]: 38% | Population Membrane Permeable-Phenotype (%) [9]: 58% | Population Mitochondria Different-Phenotype (%) [9]: 11% | Population Mitotic Cells (%) [9]: 15% | Population Normal (%) [9]: 61% | Population Pyknosed Nuclei (%) [9]: 19% | Population Tubulin-Different-Phenotype (%) [9]: 47% | Total Cell Count [9]: 111 | Population Apoptotic (%) [10]: 62% | Population Fragmented Nuclei (%) [10]: 28% | Population Healthy Nuclei (%) [10]: 59% | Population Hoechst High Intensity Objects (%) [10]: 27% | Population Membrane Permeable-Phenotype (%) [10]: 19% | Population Mitochondria Different-Phenotype (%) [10]: 19% | Population Mitotic Cells (%) [10]: 37% | Population Normal (%) [10]: 72% | Population Pyknosed Nuclei (%) [10]: 11% | Population Tubulin-Different-Phenotype (%) [10]: 85% | Total Cell Count [10]: 188 | Population Apoptotic (%) [11]: 66% | Population Fragmented Nuclei (%) [11]: 57% | Population Healthy Nuclei (%) [11]: 37% | Population Hoechst High Intensity Objects (%) [11]: 42% | Population Membrane Permeable-Phenotype (%) [11]: 50% | Population Mitochondria Different-Phenotype (%) [11]: 4% | Population Mitotic Cells (%) [11]: 33% | Population Normal (%) [11]: 57% | Population Pyknosed Nuclei (%) [11]: 4% | Population Tubulin-Different-Phenotype (%) [11]: 58% | Total Cell Count [11]: 111 | Population Apoptotic (%) [12]: 25% | Population Fragmented Nuclei (%) [12]: 75% | Population Healthy Nuclei (%) [12]: 17% | Population Hoechst High Intensity Objects (%) [12]: 44% | Population Membrane Permeable-Phenotype (%) [12]: 44% | Population Mitochondria Different-Phenotype (%) [12]: 33% | Population Mitotic Cells (%) [12]: 75% | Population Normal (%) [12]: 55% | Population Pyknosed Nuclei (%) [12]: 7% | Population Tubulin-Different-Phenotype (%) [12]: 55% | Total Cell Count [12]: 94
